Assay results as given in ChEMBL document CHEMBL4406806, “Design, Synthesis, and Characterization of Ogerin-Based Positive Allosteric Modulators for G Protein-Coupled Receptor 68 (GPR68)” (J Med Chem, 2019).
pEC50, pIC50, pKd, pKi: −log10 of the molar value. Blank lines part the entries; values can stand above or below the compound they belong to. Calls of active or inactive are those of the source. No cut-off for these calls is given here.

What was measured:
[1] = target: G-protein coupled receptor 68 (Mus musculus) (UniProt Q8BFQ3); test: (§1) Positive allosteric modulation of mouse GPR68 expressed in HEK293T cells co-expressing Gs assessed as stimulation of proton-mediated cAMP production by measuring efficacy cooperativity in HBSS buffer containing pH 6.8 to 8.2 HEPES/pH 8.3 to 8.6 TAPS measured after 20 to 30 mins in presence of PDE inhibitor Ro 20-1724 by luciferase-glo reporter gene assay; assay type: functional, cell-based
Method in brief: (§2)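 α, β and KB obtained by fitting proton responses with and without modulator to the standard allosteric operational model. Overall index is log(αβ/KB). Values are mean ± SEM from ≥3 independent assays, each run in triplicate or quadruplicate.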

[2] = target: G-protein coupled receptor 68 (Homo sapiens) (UniProt Q15743); test: as §1, with “human” for “mouse”; assay type: functional, cell-based
Method in brief: (§3)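 Transient co-transfection of HEK293T with receptor and GloSensor plasmids using PEI, overnight, then replated in DMEM + 1% dFBS for 6–24 h. Luciferin 3.5 mM loaded for 1 h at 37 °C in HBSS/20 mM TAPS, pH 8.40. Proton series: Ca/Mg-free HBSS with MES (pH 5.60–6.70), HEPES (6.80–8.20) or TAPS (8.30–8.60), plus 10 μM Ro 20-1724. BSA 1 mg/mL added where solubility required. Luminescence read at 20–30 min. At least six 16-point proton curves across modulator concentrations, quadruplicate, ≥3 independent assays.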

[3] = target: T1, Adenosine receptor A2a (Homo sapiens, UniProt P29274); test: Antagonist activity at recombinant human A2A receptor expressed in HEK293T cells co-expressing Gs assessed as inhibition of NECA-stimulated cAMP accumulation preincubated for 15 mins followed by NECA addition and measured after 15 mins by Glosensor chemiluminescence assay; assay type: functional, cell-based
[4] = target: T1, Adenosine receptor A2a; test: Inverse agonist activity at recombinant human A2A receptor expressed in HEK293T cells co-expressing Gs assessed as decrease in cAMP accumulation measured after 15 mins by Glosensor chemiluminescence assay; assay type: functional, cell-based
[5] = target: G-protein coupled receptor 68 (Mus musculus) (UniProt Q8BFQ3); test: as §1, with “allosteric index” for “efficacy cooperativity”; assay type: functional, cell-based; method in brief: as §2
[6] = target: Atypical chemokine receptor 3 (Homo sapiens, UniProt P25106); test: Agonist activity at human ACKR3 expressed in HTLA cells assessed as stimulation of beta-arrestin recruitment at 1 uM incubated for 16 to 20 hrs by bright-glo luminescence assay; assay type: cell-based
[7] = target: T1, Adenosine receptor A2a; test: Displacement of [3H]ZM241385 from recombinant human A2A receptor incubated for 90 mins under dark condition by microbeta scintillation method
[8] = target: G-protein coupled receptor 68 (Homo sapiens) (UniProt Q15743); test: as §1, with “human” for “mouse”, “allosteric index” for “efficacy cooperativity”; assay type: functional, cell-based; method in brief: as §3
[9] = target: T1, Adenosine receptor A2a; test: Agonist activity at recombinant human A2A receptor expressed in HEK293T cells co-expressing Gs assessed as stimulation of cAMP accumulation measured after 15 mins by Glosensor chemiluminescence assay; assay type: functional, cell-based
[10] = target: G-protein coupled receptor 68 (Homo sapiens) (UniProt Q15743); test: as §1, with “human” for “mouse”, “allosteric affinity” for “efficacy”; assay type: functional, cell-based; method in brief: as §3
[11] = target: G-prodeshotein coupled receptor 4 (Homo sapiens) (UniProt P46093); test: as §1, with “human GPR4” for “mouse GPR68”, “at higher concentration” for “by measuring efficacy cooperativity”; assay type: functional, cell-based; method in brief: as §3
[12] = target: G-protein coupled receptor 65 (Homo sapiens) (UniProt Q8IYL9); test: as §1, with “human GPR65” for “mouse GPR68”, “at higher concentration” for “by measuring efficacy cooperativity”; assay type: functional, cell-based; method in brief: as §3
[13] = target: G-protein coupled receptor 68 (Mus musculus) (UniProt Q8BFQ3); test: as §1, with “allosteric affinity” for “efficacy”; assay type: functional, cell-based; method in brief: as §2
[14] = Toxicity in Swiss albino mouse assessed as effect on clinical parameter at 25 mg/kg, ip administered as single dose; assay type: organism-based; conditions: in vivo
[15] = target: G-protein coupled receptor 68 (Homo sapiens) (UniProt Q15743); test: as §1, with “human” for “mouse”, “production” for “production by measuring efficacy cooperativity”; assay type: functional, cell-based; method in brief: as §3
[16] = target: T2, 5-hydroxytryptamine receptor 2B (Homo sapiens, UniProt P41595); test: Antagonist activity at human 5HT2B receptor expressed in Flp-In-HEK cells co-expressing Gq assessed as inhibition of 5HT-induced stimulation of calcium mobilization preincubated for 10 mins followed by 5HT addition by fluo-4 calcium dye-based FLIPR assay; assay type: functional, cell-based
[17] = target: T2, 5-hydroxytryptamine receptor 2B; test: Agonist activity at human 5HT2B receptor expressed in Flp-In-HEK cells co-expressing Gq assessed as stimulation of calcium mobilization measured for 2 mins by fluo-4 calcium dye-based FLIPR assay; assay type: functional, cell-based
Method in brief: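 HEK293 cells stably expressing 5-HT2B, seeded overnight (16–20 h) on poly-L-Lys in DMEM + 1% dFBS. Fluo-4 Direct dye loaded for 1 h at 37 °C in HBSS/20 mM HEPES/2.5 mM probenecid, pH 7.40. Drug diluted in buffer with 1 mg/mL BSA and 0.1 mg/mL ascorbic acid. Fluorescence read for 2 min; peak fold of basal within the first minute.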

[18] = Drug uptake in Swiss albino mouse plasma at 25 mg/kg, ip administered as single dose measured after 0.5 hrs; assay type: ADME, organism-based
[19] = Drug uptake in Swiss albino mouse plasma at 25 mg/kg, ip administered as single dose measured up to 2 hrs; assay type: ADME, organism-based; conditions: in vivo
[20] = Drug uptake in Swiss albino mouse brain at 25 mg/kg, ip administered as single dose measured after 0.5 hrs; assay type: ADME, organism-based; conditions: read-out: Drug uptake
[21] = target: T3, Melatonin receptor type 1A (Homo sapiens, UniProt P48039); test: Agonist activity at human MT1 receptor expressed in HTLA cells assessed as stimulation of beta-arrestin recruitment at 1 uM incubated for 16 to 20 hrs by bright-glo luminescence assay; assay type: cell-based
[22] = target: T3, Melatonin receptor type 1A; test: Agonist activity at human MT1 receptor expressed in HTLA cells assessed as stimulation of beta-arrestin recruitment incubated for 16 to 20 hrs by bright-glo luminescence assay; assay type: cell-based
Method in brief: (§4)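 Tango arrestin assay in HTLA cells transfected with receptor DNA overnight in DMEM + 10% FBS, then replated on poly-L-Lys in DMEM + 1% dFBS. Drugs added 6 h later and incubated overnight (16–20 h). Medium removed, Bright-Glo added, luminescence counted.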

[23] = target: T4, Melatonin receptor type 1B (Homo sapiens) (UniProt P49286); test: Agonist activity at human MT2 receptor expressed in HTLA cells assessed as stimulation of beta-arrestin recruitment incubated for 16 to 20 hrs by bright-glo luminescence assay relative to control; assay type: cell-based; method in brief: as §4
T4 sequence (whole entry): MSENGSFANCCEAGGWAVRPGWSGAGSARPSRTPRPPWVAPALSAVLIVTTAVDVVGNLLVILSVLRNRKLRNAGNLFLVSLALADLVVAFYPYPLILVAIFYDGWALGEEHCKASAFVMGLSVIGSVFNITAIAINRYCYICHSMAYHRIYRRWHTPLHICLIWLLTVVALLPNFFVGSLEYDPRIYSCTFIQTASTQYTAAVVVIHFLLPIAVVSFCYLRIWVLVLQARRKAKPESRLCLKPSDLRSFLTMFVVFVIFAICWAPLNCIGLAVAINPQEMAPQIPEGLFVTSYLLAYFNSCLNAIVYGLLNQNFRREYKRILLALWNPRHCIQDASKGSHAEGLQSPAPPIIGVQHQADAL

[24] = target: T5, Melatonin receptor type 1B (Homo sapiens, UniProt P49286); test: Agonist activity at human MT2 receptor expressed in HTLA cells assessed as stimulation of beta-arrestin recruitment incubated for 16 to 20 hrs by bright-glo luminescence assay; assay type: cell-based; method in brief: as §4
T5 sequence (P49286 whole entry): T4 sequence (whole entry)

[25] = Drug uptake in Swiss albino mouse brain at 25 mg/kg, ip administered as single dose measured up to 2 hrs; assay type: ADME, organism-based; conditions: in vivo
[26] = target: T2, 5-hydroxytryptamine receptor 2B; test: Displacement of [3H]LSD from recombinant human 5HT2B stably expressed in HEK cell membranes incubated for 90 mins under dark condition by microbeta scintillation counting analysis
[27] = target: T4, Melatonin receptor type 1B (Homo sapiens); test: Agonist activity at human MT2 receptor expressed in HTLA cells assessed as stimulation of beta-arrestin recruitment at 1 uM incubated for 16 to 20 hrs by bright-glo luminescence assay; assay type: cell-based

T3 sequence (P48039 whole entry): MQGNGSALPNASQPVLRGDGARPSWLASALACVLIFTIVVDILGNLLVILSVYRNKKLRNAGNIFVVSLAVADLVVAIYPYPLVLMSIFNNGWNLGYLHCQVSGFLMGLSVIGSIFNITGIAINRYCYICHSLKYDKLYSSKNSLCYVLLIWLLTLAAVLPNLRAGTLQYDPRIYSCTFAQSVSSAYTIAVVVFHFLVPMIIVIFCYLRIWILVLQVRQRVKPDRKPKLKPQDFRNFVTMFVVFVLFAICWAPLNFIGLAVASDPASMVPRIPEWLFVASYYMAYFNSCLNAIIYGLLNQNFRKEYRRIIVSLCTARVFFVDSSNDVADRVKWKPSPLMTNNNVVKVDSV
G-protein coupled receptor 68 (Homo sapiens), sequence (Q15743 whole entry): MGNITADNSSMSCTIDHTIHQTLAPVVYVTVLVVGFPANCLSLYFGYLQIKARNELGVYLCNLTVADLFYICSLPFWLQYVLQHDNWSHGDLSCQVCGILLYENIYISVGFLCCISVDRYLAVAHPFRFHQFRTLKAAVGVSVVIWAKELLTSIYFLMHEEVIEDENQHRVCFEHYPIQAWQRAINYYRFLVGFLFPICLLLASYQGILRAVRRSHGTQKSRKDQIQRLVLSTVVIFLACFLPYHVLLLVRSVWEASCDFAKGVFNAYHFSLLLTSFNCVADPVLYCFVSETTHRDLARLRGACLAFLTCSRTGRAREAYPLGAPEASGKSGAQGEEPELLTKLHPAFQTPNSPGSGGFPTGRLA
T2 sequence (P41595 whole entry): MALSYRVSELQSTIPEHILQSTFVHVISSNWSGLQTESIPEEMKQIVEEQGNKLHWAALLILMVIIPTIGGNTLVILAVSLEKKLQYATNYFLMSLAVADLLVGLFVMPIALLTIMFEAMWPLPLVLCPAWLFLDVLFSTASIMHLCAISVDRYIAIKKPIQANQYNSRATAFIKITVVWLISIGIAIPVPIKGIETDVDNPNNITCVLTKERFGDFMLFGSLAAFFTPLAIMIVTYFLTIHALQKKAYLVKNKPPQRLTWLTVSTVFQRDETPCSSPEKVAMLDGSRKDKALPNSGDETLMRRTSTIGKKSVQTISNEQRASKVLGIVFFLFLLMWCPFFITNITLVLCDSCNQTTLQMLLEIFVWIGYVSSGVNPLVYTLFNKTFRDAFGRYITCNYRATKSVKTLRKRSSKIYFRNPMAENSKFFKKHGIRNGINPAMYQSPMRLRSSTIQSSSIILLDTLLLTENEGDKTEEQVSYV
G-protein coupled receptor 68 (Mus musculus), sequence (Q8BFQ3 whole entry): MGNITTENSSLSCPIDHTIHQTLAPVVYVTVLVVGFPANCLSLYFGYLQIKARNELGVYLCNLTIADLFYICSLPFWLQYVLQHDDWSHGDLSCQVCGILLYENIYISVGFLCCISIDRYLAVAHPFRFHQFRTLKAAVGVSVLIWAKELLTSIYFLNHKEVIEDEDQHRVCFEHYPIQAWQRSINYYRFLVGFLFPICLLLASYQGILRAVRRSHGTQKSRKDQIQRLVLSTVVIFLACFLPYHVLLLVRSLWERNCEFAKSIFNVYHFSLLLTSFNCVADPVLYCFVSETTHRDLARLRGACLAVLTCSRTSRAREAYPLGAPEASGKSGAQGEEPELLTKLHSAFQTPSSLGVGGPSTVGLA
T1 sequence (P29274 whole entry): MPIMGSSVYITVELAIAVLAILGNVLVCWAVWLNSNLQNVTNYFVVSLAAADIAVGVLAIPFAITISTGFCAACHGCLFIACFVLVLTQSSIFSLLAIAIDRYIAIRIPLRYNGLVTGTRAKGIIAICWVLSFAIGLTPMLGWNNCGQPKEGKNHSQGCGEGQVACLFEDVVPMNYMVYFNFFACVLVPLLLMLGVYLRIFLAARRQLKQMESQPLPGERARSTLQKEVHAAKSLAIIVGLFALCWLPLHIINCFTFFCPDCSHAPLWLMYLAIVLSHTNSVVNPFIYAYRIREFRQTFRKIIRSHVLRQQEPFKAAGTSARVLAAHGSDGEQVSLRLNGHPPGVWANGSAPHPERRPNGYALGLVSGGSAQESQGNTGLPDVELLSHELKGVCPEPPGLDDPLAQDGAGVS
G-protein coupled receptor 65 (Homo sapiens), sequence (Q8IYL9 whole entry): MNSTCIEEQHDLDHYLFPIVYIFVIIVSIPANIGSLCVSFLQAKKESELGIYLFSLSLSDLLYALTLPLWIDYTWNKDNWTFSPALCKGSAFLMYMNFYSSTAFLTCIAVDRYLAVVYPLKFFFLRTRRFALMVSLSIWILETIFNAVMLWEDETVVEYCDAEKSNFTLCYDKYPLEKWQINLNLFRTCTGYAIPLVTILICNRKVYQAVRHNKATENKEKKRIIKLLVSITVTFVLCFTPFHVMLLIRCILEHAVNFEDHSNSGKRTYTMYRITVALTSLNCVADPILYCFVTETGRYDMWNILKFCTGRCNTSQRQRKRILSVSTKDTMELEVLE
G-prodeshotein coupled receptor 4 (Homo sapiens), sequence (P46093 whole entry, looked up): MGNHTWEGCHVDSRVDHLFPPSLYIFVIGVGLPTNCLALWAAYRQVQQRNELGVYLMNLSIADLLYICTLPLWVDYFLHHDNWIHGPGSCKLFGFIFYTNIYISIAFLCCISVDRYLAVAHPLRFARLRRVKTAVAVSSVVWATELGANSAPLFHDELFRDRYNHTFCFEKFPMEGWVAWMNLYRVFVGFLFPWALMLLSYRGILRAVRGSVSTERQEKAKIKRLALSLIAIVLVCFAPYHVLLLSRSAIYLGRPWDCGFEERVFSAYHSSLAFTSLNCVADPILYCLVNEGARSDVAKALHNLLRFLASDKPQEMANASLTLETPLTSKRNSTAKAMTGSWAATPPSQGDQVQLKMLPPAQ
Atypical chemokine receptor 3, sequence (P25106 whole entry): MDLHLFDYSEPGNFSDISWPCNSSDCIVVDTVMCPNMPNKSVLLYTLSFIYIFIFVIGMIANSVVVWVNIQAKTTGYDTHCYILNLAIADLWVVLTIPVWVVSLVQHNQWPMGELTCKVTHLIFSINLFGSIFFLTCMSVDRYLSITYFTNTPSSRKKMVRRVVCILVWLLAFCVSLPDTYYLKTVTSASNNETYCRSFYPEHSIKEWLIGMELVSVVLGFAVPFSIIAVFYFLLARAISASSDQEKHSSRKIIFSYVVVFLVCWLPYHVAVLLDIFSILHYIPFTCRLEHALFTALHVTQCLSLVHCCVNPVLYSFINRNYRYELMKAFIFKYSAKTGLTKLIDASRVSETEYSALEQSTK

log(activity) [1]: -0.02
log(activity) [2]: 0.41
pKi [3]: 5.17
pIC50 [4]: 5.77
Activity index [5]: 5.68
Activity [6]: inactive
pKi [7]: 6.52
Activity index [8]: 6.11
Activity [9]: inactive
log(activity) [10]: 0.49
Activity [11]: inactive
Activity [12]: inactive
log(activity) [13]: 1.41
SMILES: Nc1nc(NCc2ccc(Cl)cc2)nc(-c2ccccc2CO)n1

Activity [15]: Dose-dependent effect
log(activity) [1]: 0.09
log(activity) [2]: 0.06
pKi [16]: 6.51
Activity [17]: inactive
concentration at 0.5 h [18]: > 10 µM
Drug uptake [19]: Active
concentration at 0.5 h [20]: > 10 µM
Activity [21]: Active
Activity index [5]: 6.46
pEC50 [22]: 6.49
pKd [22]: 5.23
Activity index [8]: 6.83
Emax [23]: 24%
pEC50 [24]: 6.27
pKd [24]: 5.96
Drug uptake [25]: Active
pKi ([26]; read-out: Ki): 6.66
Ki ([26]; read-out: pKi (converted)): 100 to 316 nM
log(activity) [10]: 0.9
Activity [11]: inactive
Activity [12]: inactive
log(activity) [13]: 1.26
Activity [27]: Active
SMILES: Nc1nc(NCc2ccc(Oc3ccccc3)cc2)nc(-c2c(F)cccc2CO)n1
Activity [14]: Non-Toxic
